Test results: ChEMBL document CHEMBL1134334, “3-Aryl[1,2,4]triazino[4,3-a]benzimidazol-4(10H)-ones: a new class of selective A1 adenosine receptor antagonists” (J Med Chem, 2001)
pKi: −log10 of the molar value.

Legend:
[1] = biological target: T1, Adenosine receptor A1 (Bos taurus) (UniProt P28190); test: Displacement of [3H]CHA from adenosine A1 receptor in bovine cortical membrane at 10 uM; format: cell membranes
T1 sequence (whole entry): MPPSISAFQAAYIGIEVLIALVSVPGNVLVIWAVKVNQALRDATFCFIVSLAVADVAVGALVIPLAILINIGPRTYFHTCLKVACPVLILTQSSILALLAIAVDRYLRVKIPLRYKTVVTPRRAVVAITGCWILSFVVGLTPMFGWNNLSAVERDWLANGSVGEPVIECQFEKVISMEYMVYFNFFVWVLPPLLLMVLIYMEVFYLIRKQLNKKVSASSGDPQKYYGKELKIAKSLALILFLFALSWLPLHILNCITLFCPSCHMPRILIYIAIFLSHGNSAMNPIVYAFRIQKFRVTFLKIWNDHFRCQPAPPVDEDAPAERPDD
Method in brief: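 Competition against [3H]CHA (31 Ci/mmol) for A1 sites in bovine cortical membranes. Compounds dissolved in DMSO, final DMSO ≤2%.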

[2] = test system: Adenosine receptor A2a (Bos taurus); test: Displacement of [3H]-CGS- 21680 from adenosine A2a receptor in bovine striatal membrane at 10 uM.; settings: Striatum
Adenosine receptor A1 [3] = biological target: T2, Adenosine receptor A1 (Bos taurus, UniProt P28190); test: Displacement of [3H]CHA from adenosine A1 receptors was determined in bovine cortical membranes; format: cell membranes
T2 sequence (P28190 whole entry): T1 sequence (whole entry)
Method in brief: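 A1 affinity measured by displacement of [3H]CHA (31 Ci/mmol) from bovine cortical membranes. Compounds in DMSO, final ≤2%. At least six concentrations spanning 3 orders of magnitude were used. Ki is the mean ± SEM of four separate assays, each run in triplicate.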

[4] = biological target: Adenosine receptor A2a (Bos taurus); test: Displacement of [3H]-CGS- 21680 from adenosine A2a receptor of bovine striatal membrane
Adenosine receptor A1 [5] = biological target: T2, Adenosine receptor A1; test: Intrinsic activity towards Adenosine A1 receptor as displacement of [3H]DPCPX from bovine cortical membranes without GTP
Method in brief: (§1)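 A1 binding in bovine cortical membranes with [3H]DPCPX as radioligand. Run with 1 mM GTP and without GTP, and the GTP shift was taken from comparing the two conditions. Compounds in DMSO, final ≤2%.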

Adenosine receptor A1 [6] = biological target: T2, Adenosine receptor A1; test: Intrinsic activity towards Adenosine A1 receptor as displacement of [3H]DPCPX from bovine cortical membranes with 1 mM GTP; method in brief: as §1
Adenosine receptor A1 [7] = biological target: T2, Adenosine receptor A1; test: Intrinsic activity towards Adenosine A1 receptor using [3H]DPCPX from bovine cortical membranes without GTP; method in brief: as §1
[8] = biological target: T1, Adenosine receptor A1 (Bos taurus); test: GTP shift for Adenosine A1 receptor; format: functional; method in brief: as §1
[9] = test system: Adenosine receptor A3 (Bos taurus); test: Displacement of [125 I]AB-MECA from adenosine A3 receptor in bovine cortical membranes at 1 uM

| SMILES | inhibition [2] | pKi (Adenosine receptor A1 [3]) | other results |
| --- | --- | --- | --- |
| Oc1c(-c2ccc(Cl)cc2)nnc2nc3ccccc3n12 | 8% | – | inhibition [1]: 44% |
| Cc1nnc2n(C)c3ccccc3n2c1=O | 0% | – | inhibition [1]: 46% |
| O=c1c(-c2ccsc2)nnc2n(Cc3ccccc3)c3ccccc3n12 | 60% | 6.35 | – |
| O=c1c(-c2ccco2)nnc2n(Cc3ccccc3)c3ccccc3n12 | – | 6.00 | pKi [4]: 5.91 |
| Oc1ccc(-c2nnc3nc4ccccc4n3c2O)cc1O | – | 6.33 | pKi [4]: 5.46 |
| Cn1c2ccccc2n2c(=O)c(-c3ccco3)nnc12 | – | 6.09 | pKi [4]: 5.20 |
| Cn1c2ccccc2n2c(=O)cnnc12 | 8% | – | inhibition [1]: 0% |
| Oc1cnnc2nc3ccccc3n12 | 0% | – | inhibition [1]: 34% |
| Cn1c2ccccc2n2c(=O)c(-c3ccc(O)c(O)c3)nnc12 | – | 6.34 | – |
| COc1ccc(-c2nnc3nc4ccccc4n3c2O)cc1OC | 35% | 5.75 | – |
| COc1ccc(-c2nnc3n(C)c4ccccc4n3c2=O)cc1 | 7% | 5.69 | – |
| Cn1c2ccccc2n2c(=O)c(-c3ccc(Cl)cc3)nnc12 | 0% | – | inhibition [1]: 66% |
| COc1ccc(-c2nnc3nc4ccccc4n3c2O)cc1 | 16% | – | inhibition [1]: 30% |
| Cc1nnc2nc3ccccc3n2c1O | 39% | 5.41 | – |
| COc1ccc(-c2nnc3n(C)c4ccccc4n3c2=O)cc1OC | 18% | – | inhibition [1]: 24% |
| C[C@H](Cc1ccccc1)Nc1ncnc2c1ncn2[C@@H]1O[C@H](CO)[C@@H](O)[C@H]1O [(R)-PIA] | – | – | pKi (Adenosine receptor A1 [5]): 8.38; pKi (Adenosine receptor A1 [6]): 7.70 |

Second part, led by results:

| inhibition [2] | pKi (Adenosine receptor A1 [3]) | SMILES | other results |
| --- | --- | --- | --- |
| 43% | 6.69 | Cn1c2ccccc2n2c(=O)c(-c3ccc(O)cc3)nnc12 | – |
| – | 6.46 | O=c1c(-c2ccc(O)cc2)nnc2n(Cc3ccccc3)c3ccccc3n12 | – |
| – | 6.56 | O=c1c(-c2ccccc2)nnc2n(Cc3ccccc3)c3ccccc3n12 | pKi (Adenosine receptor A1 [5]): 6.62; pKi (Adenosine receptor A1 [6]): 6.74 |
| – | 6.60 | Oc1ccc(-c2nnc3nc4ccccc4n3c2O)cc1 | – |
| 55% | 7.11 | Cn1c2ccccc2n2c(=O)c(-c3ccsc3)nnc12 | – |
| – | 6.58 | Oc1c(-c2ccco2)nnc2nc3ccccc3n12 | – |
| – | 6.92 | Oc1c(-c2ccsc2)nnc2nc3ccccc3n12 | pKi [4]: 5.30 |
| – | 7.74 | O=c1c(-c2ccccc2)nnc2n(-c3ccccc3)c3ccccc3n12 | pKi (Adenosine receptor A1 [5]): 7.61; pKi (Adenosine receptor A1 [6]): 7.60 |
| – | 7.07 | Oc1c(-c2ccccc2)nnc2nc3ccccc3n12 | pKi (Adenosine receptor A1 [6]): 6.70; pKi (Adenosine receptor A1 [7]): 6.85 |
| – | 6.50 | O=c1c(-c2ccco2)nnc2n(-c3ccccc3)c3ccccc3n12 | – |
| – | 6.53 | Oc1c(-c2cccs2)nnc2nc3ccccc3n12 | – |
| 19% | 6.63 | Cn1c2ccccc2n2c(=O)c(-c3cccs3)nnc12 | – |
| 25% | 7.20 | Cn1c2ccccc2n2c(=O)c(-c3ccccc3)nnc12 | pKi (Adenosine receptor A1 [5]): 7.03; pKi (Adenosine receptor A1 [6]): 6.92; GTP shift [8]: 1.3; inhibition [9]: 0% |
